KCNQ1 act: potentiators or activators of KCNQ1 channel, primary screen, cell-based, thallium flux, high-throughput. Potassium voltage-gated channel subfamily KQT member 1 (Homo sapiens), P51787. CHO-K1 KCNQ1, thallium flux FluxOR fluorescence; hits give high values. B-score at 10 µM. 0.35% of 310,000 active;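 active means fluorescence ratio B-score, a plate-corrected score, at least three library SD, with initial intensity B-score within 5 SD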
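System: Stable KCNQ1 CHO-K1 line | Incubation: 90 min dye loading and 20 min compound exposure, both at room temperature | Measure: Ratio B score | Medium: Assay buffer for compound exposure, DMSO matched across wells | Compound dosing: Single-concentration screen | Probe or stimulus: K+/Tl+ depolarizing stimulus | Measured by: Kinetic FluxOR fluorescence, 10 s baseline plus 110 s post-stimulus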
KCNQ1 block: inhibitors of human KCNQ1 channel, primary screen, cell-based, thallium flux, high-throughput | B-score at 10 µM | CHO-K1 KCNQ1, FluxOR thallium flux fluorescence; hits give high values | 1.3% of 310,000 active | AID 2642, 2010;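 active means compounds whose thallium flux B-score, printed positive for inhibition, exceeds three library SD while starting fluorescence stays within three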;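 further: channel opened by potassium depolarization with thallium stimulus after 20 min compound exposure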
KCNK3 inh: human KCNK3 channel inhibitors, primary screen, CHO cells, FluxOR thallium flux, B-score; FluxOR fluorescence; hits give low values; B-score at 10 µM; 0.84% of 340,000 active;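 active means B-score under library mean minus 4 SD, starting fluorescence ratio at most library mean plus 5 SD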;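 further: more negative B-score means stronger inhibition of thallium flux through KCNK3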
Target sequence (O14649 whole entry, looked up): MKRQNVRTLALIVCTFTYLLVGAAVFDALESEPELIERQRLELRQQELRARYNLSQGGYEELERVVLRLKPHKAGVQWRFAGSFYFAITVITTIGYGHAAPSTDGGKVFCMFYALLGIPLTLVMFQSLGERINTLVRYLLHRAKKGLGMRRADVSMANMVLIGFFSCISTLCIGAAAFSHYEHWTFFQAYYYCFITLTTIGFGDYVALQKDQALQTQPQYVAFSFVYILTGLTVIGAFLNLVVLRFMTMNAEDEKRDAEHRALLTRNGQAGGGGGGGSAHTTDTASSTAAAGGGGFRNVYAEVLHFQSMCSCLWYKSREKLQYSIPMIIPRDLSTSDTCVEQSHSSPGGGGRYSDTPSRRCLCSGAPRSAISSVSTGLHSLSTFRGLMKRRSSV
hERG rescue: hERG rescue from dofetilide block, primary screen, cell-based, CHO-hERG, FluxOR thallium flux, dofetilide IC70. Voltage-gated inwardly rectifying potassium channel KCNH2 (Homo sapiens), Q12809. dofetilide IC70 present. activation (rescue from dofetilide block), less the hit threshold, % at 10 µM. 0.51% of 310,000 active;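 active means activation above the mean of controls blocked by dofetilide plus 5 SD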;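 further: thallium influx through hERG after potassium depolarization seen as dye fluorescence rise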
KCNK9 inh: KCNK9 potassium channel inhibitors, primary screen, HEK293 cells, thallium flux; Potassium channel subfamily K member 9 (Homo sapiens), Q9NPC2; FluxOR thallium flux fluorescence; hits give low values; B-score at 10 µM; 1.2% of 310,000 active; AID 488922, 2010;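 active means ratio B-score over 3 SD below the library mean, with starting fluorescence within 5 SD of its mean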;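 further: negative B-score means less thallium flux so channel inhibition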
PHOSPHO1 block: PubChem AID 1565 | Phosphoethanolamine/phosphocholine phosphatase (Homo sapiens), Q8TCT1 | 1.1% of 290,000 active | recombinant PHOSPHO1, absorbance phosphatase assay | inhibition, % at 13.3 µM; in the data active means inhibition above about 60%
* hit, by the source's call; i = inactive; nt = no result given. Shown are actives, neighbours in structure and some others; about 4% of the full set was active somewhere.

SMILES | KCNQ1 act | KCNQ1 block | KCNK3 inh | hERG rescue | KCNK9 inh | PHOSPHO1 block
O=C(Nc1cc(C(F)(F)F)ccc1Cl)C(Sc1nnc(-c2cccs2)o1)c1ccccc1 (centres undefined) | i | 6* | i | -13 | i | -16
COC(=O)c1ccccc1Sc1c(/C=N/OC(=O)c2ccccc2)c(C(F)(F)F)nn1C | i | i | i | -5 | i | 14
CCOC(=O)Cc1csc(SCC(=O)Nc2cc(Cl)ccc2Oc2ccccc2)n1 | i | 11* | i | -11 | i | -29
COc1ccc(C(C(=O)Nc2ccc(C(C)C)cc2)N(Cc2ccco2)C(=O)CC2NC(=O)NC2=O)cc1 (centres undefined) | i | 6* | i | -3 | i | 0
CCN1/C(=C\C=C2\C(=O)N(c3ccccc3)C(=S)N2C)Sc2ccccc21 | i | i | i | -7 | i | -27
COc1ccc(S(=O)(=O)N2CCCCC2)cc1NC(=O)CCNC(=O)c1ccccc1Cl | nt | nt | i | nt | nt | nt
Cc1ccc(-c2nnc(-c3cccc4ccccc34)o2)cc1 | nt | nt | i | nt | nt | nt
COc1cc(CN2CCN(c3ccccc3F)CC2)cc(OC)c1O | i | i | i | -11 | i | 39
COc1ccc(CC(=O)OCC(=O)Nc2ccc3[nH]c(=O)[nH]c3c2)cc1 | i | i | i | -16 | i | nt
CCN(CC)C(=O)C(=O)Nc1ccc(Oc2ccccc2)cc1 | i | i | i | -9 | i | 22
CCCCS(=O)(=O)/C=C\C=C/S(=O)(=O)CCCC | 14* | i | i | -12 | i | 7
COc1ccc(C(=O)CC(=O)C(=O)Nc2ccc(Cl)cc2)cc1 | i | i | i | 13* | i | 31
Cc1sc(NC(=O)c2ccco2)c(C(c2ccccc2)N2CCC(C)CC2)c1C (centres undefined) | i | i | i | -13 | -7* | -17
CCc1cc(=O)oc2cc(C)cc(OC(=O)c3ccco3)c12 | i | i | i | -1 | i | -7
Nc1c(Cl)ncnc1Nc1ccc(C(=O)O)cc1 | nt | nt | i | nt | nt | nt
CCCCn1c(Cc2ccccc2)nnc1SCC(=O)N1CCOCC1 | i | i | i | -9 | i | 22
COc1ccc(CCN2C(=O)CSC2=S)cc1OC | i | i | i | 4.7* | i | nt
CN(C)/N=C/c1c(O)ccc2ccccc12 | i | i | i | -7 | i | 12
CCOC(=O)C1=C(CSc2nc(-c3ccncc3)ccc2C#N)OC(N)=C(C#N)C1c1cccnc1 (centres undefined) | i | i | i | -7 | i | 61*
Cc1c(/C(O)=C2/C(=O)C(=O)N(CCN3CCOCC3)C2c2cccnc2)cnn1-c1ccccc1 (centres undefined) | i | i | i | -3 | i | -11
CCc1cc(C(=O)NNC(=S)NC2CCCCC2)cs1 | i | i | i | -11 | i | -102
Cc1c(NC(=S)N/C(=N/S(=O)(=O)c2ccc(Cl)cc2)c2ccccc2)c(=O)n(-c2ccccc2)n1C | i | i | i | -12 | i | 83*
CC1Oc2cc3oc4c(O)c5c(cc4c(=O)c3c(O)c2C1(C)C)C=CC(C)(C)O5 (centres undefined) | i | i | nt | -22 | i | nt
CCN(CC)C(=O)C1CCCN(C(=O)Nc2ccccc2)C1 (centres undefined) | i | i | i | -8 | i | -9
c1cncc(-c2nn3c(Cn4nnc5ccccc54)nnc3s2)c1 | i | i | i | -7 | i | 51
CCCCCCCC(=O)Nc1ccc(C(=O)N/N=C/c2cccc([N+](=O)[O-])c2)cc1 | i | i | i | 8.9* | i | 23
CCOC(=O)c1[nH]c2ccc(OC)cc2c1NC(=O)CCN1CCC(C)CC1 | i | i | nt | -7 | i | 71*
CN(CC(=O)Nc1c(Cl)cccc1Cl)C(=O)c1cc(S(=O)(=O)N(C)C)ccc1N1CCCC1 | i | i | i | -15 | i | nt
CCOC(=O)c1c(-c2ccsc2)csc1N | i | i | i | -8 | i | 92*
